Measured values taken from ChEMBL document CHEMBL3351250, “Modified salicylanilide and 3-phenyl-2H-benzo[e][1,3]oxazine-2,4(3H)-dione derivatives as novel inhibitors of osteoclast differentiation and bone resorption” (J Med Chem, 2014).
Calls of active or inactive are those of the source. No cut-off for these calls is given here.

Assays:
[1] = Cytotoxicity against mouse RAW264.7 cells assessed as survival rate at 10 uM after 24 hrs by MTT assay; type: cell-based; conditions: read-out: Activity
Summary of the method: (§1)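 Cells at 1 × 10⁴/well in DMEM + 10% FBS, exposed to compounds for 24 h at 37 °C, 5% CO₂. After PBS washes, MTT (0.5 mg/mL in medium) added for 1 h at 37 °C; formazan dissolved in DMSO, absorbance read at 540 nm. Viability expressed as % of DMSO control; CC₅₀ is the concentration giving 50% loss of mean viability (N = 3).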

[2] = Cytotoxicity against mouse RAW264.7 cells assessed as reduction in survival rate after 24 hrs by MTT assay; type: cell-based; summary of the method: as §1
[3] = system: RAW264.7; experiment: Inhibition of RANKL-induced osteoclastogenesis in mouse RAW264.7 cells assessed as TRAP+ multinucleated cells level at 10 uM incubated for 4 days by TRAP staining assay; type: functional; set-up: scale not given: the % may be the effect or the level left
Summary of the method: (§2)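 Cells plated at 1 × 10³ (96-well) or 5 × 10⁴ (48-well) in α-MEM with 10% FBS, 2 mM […], 100 ng/mL recombinant murine RANKL and compound for 4 days; medium changed on day 2. Fixed in acetone/citrate/formaldehyde for 5 min and TRAP-stained. TRAP⁺ cells with >5 nuclei counted by light microscopy, expressed as % of the RANKL-only group.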

[4] = system: RAW264.7; experiment: Inhibition of RANKL-induced osteoclastogenesis in mouse RAW264.7 cells assessed as TRAP+ multinucleated cells level incubated for 4 days by TRAP staining assay; type: functional, cell-based; conditions: RAW264.7, 96 h
Summary of the method: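 RAW264.7 cells in α-MEM with 10% FBS, 2 mM […], 100 ng/mL recombinant soluble murine RANKL and a range of compound concentrations for 4 days, with medium changed on day 2. Cells fixed in acetone/citrate/formaldehyde for 5 min and TRAP-stained. Cells with >5 nuclei counted by light microscopy and expressed as % of RANKL-only; IC50 is 50% inhibition.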

[5] = system: RAW264.7; experiment: Cytotoxicity against mouse RAW264.7 cells assessed as survival rate at 5 and 10 uM after 24 hrs by MTT assay; type: cell-based; conditions: raw264.7, 24 h; summary of the method: as §1
[6] = system: RAW264.7; experiment: Inhibition of RANKL-induced osteoclastogenesis in mouse RAW264.7 cells assessed as TRAP+ multinucleated cells level at 5 uM incubated for 4 days by TRAP staining assay; type: functional; set-up: scale not given: the % may be the effect or the level left; summary of the method: as §2
[7] = system: RAW264.7; experiment: Inhibition of RANKL-induced osteoclastogenesis in mouse RAW264.7 cells assessed as TRAP+ multinucleated cells level at […] incubated for 4 days by TRAP staining assay; type: functional; set-up: scale not given: the % may be the effect or the level left
[8] = system: RAW264.7; experiment: Inhibition of RANKL-induced osteoclastogenesis in mouse RAW264.7 cells assessed as reduction in TRAP activity incubated for 4 days by TRAP staining assay; type: functional, cell-based; conditions: for IC50: RAW264.7, 96 h
Summary of the method: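 RAW264.7 cells were RANKL-differentiated (100 ng/mL recombinant soluble murine RANKL in α-MEM/10% FBS, compounds at various concentrations, 4 days, medium changed day 2). TRAP activity was read with 2 mg/mL 4-nitrophenyl phosphate in 0.09 M citrate buffer for 15 min at 37 °C, stopped with 0.1 N NaOH. Expressed as % of RANKL-only; IC50 is 50% inhibition.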

[9] = system: RAW264.7; experiment: Inhibition of RANKL-induced NFATc1 mRNA expression in mouse RAW264.7 cells at 5 to […] pre-treated for 1 hr before RANKL stimulation measured after 24 to 48 hrs by RT-PCR method; type: functional, cell-based
[10] = system: RAW264.7; experiment: Inhibition of RANKL-induced c-fos mRNA expression in mouse RAW264.7 cells at 5 to […] pre-treated for 1 hr before RANKL stimulation measured after 24 to 48 hrs by RT-PCR method; type: functional, cell-based
[11] = system: RAW264.7; experiment: Inhibition of RANKL-induced DC-STAMP mRNA expression in mouse RAW264.7 cells at 5 to […] pre-treated for 1 hr before RANKL stimulation measured after 24 to 48 hrs by RT-PCR method; type: functional, cell-based
[12] = system: RAW264.7; experiment: Inhibition of RANKL-induced TRAP mRNA expression in mouse RAW264.7 cells at 5 to […] pre-treated for 1 hr before RANKL stimulation measured after 24 to 48 hrs by RT-PCR method; type: functional, cell-based
[13] = system: RAW264.7; experiment: Inhibition of RANKL-induced cathepsin K mRNA expression in mouse RAW264.7 cells at 5 to […] pre-treated for 1 hr before RANKL stimulation measured after 24 to 48 hrs by RT-PCR method; type: functional, cell-based
[14] = system: RAW264.7; experiment: Inhibition of RANKL-induced MMP9 mRNA expression in mouse RAW264.7 cells at 5 to […] pre-treated for 1 hr before RANKL stimulation measured after 24 to 48 hrs by RT-PCR method; type: functional, cell-based
[15] = system: RAW264.7; experiment: Inhibition of RANKL-induced NFATc1 protein expression in mouse RAW264.7 cells nuclear extracts at 5 to […] pre-treated for 1 hr before RANKL stimulation measured after 24 hrs by Western blotting method; type: functional, cell-based
[16] = system: RAW264.7; experiment: Inhibition of RANKL-induced NFkappaB protein expression in mouse RAW264.7 cells nuclear extracts at 5 to […] pre-treated for 1 hr before RANKL stimulation measured after 24 hrs by Western blotting method; type: functional, cell-based
[17] = system: RAW264.7; experiment: Inhibition of RANKL-induced NFkappaB protein expression in mouse RAW264.7 cells nuclear extracts assessed as NFkappaB level at 5 uM pre-treated for 1 hr before RANKL stimulation measured after 24 hrs by Western blotting method relative to TBP protein; type: functional
Summary of the method: (§3)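 Cells (1 × 10⁶ per 6 cm plate) attached 24 h in DMEM/10% FBS. Pretreated with compound in α-MEM/10% FBS for 1 h, then RANKL 100 ng/mL for 24 h. Nuclear extracts (18 μg) run on 12% SDS-PAGE and blotted with monoclonal anti-NFATc1 or anti-NF-κB (1:1000, 12 h, 4 °C) plus HRP secondary, ECL detection. Band signal normalized to TATA-box binding protein.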

[18] = system: RAW264.7; experiment: Inhibition of RANKL-induced NFkappaB protein expression in mouse RAW264.7 cells nuclear extracts assessed as NFkappaB level at […] pre-treated for 1 hr before RANKL stimulation measured after 24 hrs by Western blotting method relative to TBP protein; type: functional
[19] = system: RAW264.7; experiment: Inhibition of RANKL-induced NFATc1 protein expression in mouse RAW264.7 cells nuclear extracts assessed as NFATc1 level at 5 uM pre-treated for 1 hr before RANKL stimulation measured after 24 hrs by Western blotting method relative to TBP protein; type: functional; summary of the method: as §3
[20] = system: RAW264.7; experiment: Inhibition of RANKL-induced NFATc1 protein expression in mouse RAW264.7 cells nuclear extracts assessed as NFATc1 level at […] pre-treated for 1 hr before RANKL stimulation measured after 24 hrs by Western blotting method relative to TBP protein; type: functional
[21] = system: RAW264.7; experiment: Inhibition of RANKL-induced bone resorption in mouse RAW264.7 cells incubated for 4 days by toluidine blue staining based pit formation assay; type: functional, cell-based
Summary of the method: (§4)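 Seeded at 1 × 10⁴/well onto dentine slices in α-MEM/10% FBS with 100 ng/mL RANKL plus compound. Medium with compound renewed every 2 days. On day 4, cells removed with 1 M ammonium hydroxide, slices stained with 0.1% toluidine blue, pits imaged by light microscopy. Resorbed area expressed as fraction of total area; significance versus the RANKL-only group.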

[22] = system: RAW264.7; experiment: Inhibition of RANKL-induced bone resorption in mouse RAW264.7 cells assessed as reduction in resorbed area at 2.5 to 10 uM incubated for 4 days by toluidine blue staining based pit formation assay; type: functional, cell-based; summary of the method: as §4
[23] = Toxicity in mouse MC3T3-E1 cells assessed as effect on osteoblast differentiation by measuring ALP activity at […] incubated for 14 days in presence of beta-glycerol phosphate and ascorbic acid; type: cell-based; conditions: mc3t3-e1, 336 h
[24] = Toxicity in mouse MC3T3-E1 cells assessed as effect on osteoblast differentiation by measuring ECM calcification activity at […] incubated for 14 days in presence of beta-glycerol phosphate and ascorbic acid by Alizarin red S staining method; type: cell-based; conditions: mc3t3-e1, 336 h
[25] = system: RAW264.7; experiment: Inhibition of RANKL-induced osteoclastogenesis in mouse RAW264.7 cells assessed as TRAP+ multinucleated cells level at 2.5 uM incubated for 4 days by TRAP staining assay; type: functional; set-up: scale not given: the % may be the effect or the level left; summary of the method: as §2

| Compound | viability at 24 h, 10 µM [1] | CC50 at 24 h [2] | Activity [3] | IC50 [4] | Activity [5] | Activity [6] | Activity [7] | inhibition [8] | IC50 [8] | inhibition [9] | inhibition [10] | inhibition [11] | inhibition [12] | inhibition [13] | inhibition [14] | inhibition [15] | inhibition [16] | fold change (FC) [17] | fold change (FC) [18] | fold change (FC) [19] | further results |
| --- | --- | --- | --- | --- | --- | --- | --- | --- | --- | --- | --- | --- | --- | --- | --- | --- | --- | --- | --- | --- | --- |
| O=c1oc2ccccc2c(=O)n1-c1ccc(Cl)cc1F | 97.9% | 26.5 µM | 19.7% | 7.1 µM | Non-toxic | 74.6% | 45.9% | Dose-dependent effect | 10.6 µM | Active | Active | Active | Dose-dependent effect | Dose-dependent effect | Dose-dependent effect | Dose-dependent effect | Dose-dependent effect | 0.77 | 0.73 | 0.99 | fold change (FC) [20]: 0.76; inhibition [21]: Dose-dependent effect; inhibition [22]: Active; Activity [23]: Non-toxic; Activity [24]: Non-toxic |
| O=c1oc2ccccc2c(=O)n1-c1ccc(I)cc1F | 91.4% | 23.6 µM | 1.8% | 4.9 µM | Non-toxic | 49.1% | 29.1% | Dose-dependent effect | 7.3 µM | Active | Active | Active | Dose-dependent effect | Dose-dependent effect | Dose-dependent effect | Dose-dependent effect | Dose-dependent effect | 0.75 | 0.58 | 0.76 | Activity [25]: 74.1%; fold change (FC) [20]: 0.72; inhibition [21]: Dose-dependent effect; inhibition [22]: Active; Activity [23]: Non-toxic; Activity [24]: Non-toxic |
